Experimental data taken from ChEMBL document CHEMBL4715780, “Biological evaluation of tetracationic compounds based on two 1,4-diazabicyclo[2.2.2]octane moieties connected by different linkers” (Bioorg Med Chem, 2016).

Columns and labels:
[1] = Selectivity index, ratio of CC50 for HEK293T cells assessed as reduction in cell viability measured after 24 hrs by MTT assay to MIC for Candida albicans CEMTC 34 assessed as bacterial growth inhibition by CLSI protocol based serial microdilution method; type: toxicity; conditions: human, read-out: Selectivity Index
Procedure, shortened: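 SI = CC₅₀ (HEK293T) / MIC. HEK293T cells were seeded at 20,000/well overnight, then exposed to 10–250 µg/mL in IMDM with 10% FBS for 24 h. MTT was added for 4 h, solubilised with SDS-HCl, and read at 570 nm; duplicates, ≥2 independent runs. MIC came from two-fold dilutions in Sabouraud dextrose broth at ~5 × 10⁵ CFU/mL, 37 °C with shaking, read at 595 nm, in duplicate.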

[2] = Selectivity index, ratio of CC50 for HEK293T cells assessed as reduction in cell viability measured after 24 hrs by MTT assay to MIC for Proteus vulgaris ATCC 6380 assessed as bacterial growth inhibition by CLSI protocol based serial microdilution method; type: toxicity; conditions: human, read-out: Selectivity Index
Staphylococcus aureus [3] = test: Bactericidal activity against […] Staphylococcus aureus ATCC 25923 assessed as colony forming unit at 1.25 ug/ml measured at 2 hrs by time kill assay (reference value: 10^6 CFU/ml); type: functional; conditions: dose 1.25 µg/ml
Procedure, shortened: (§1)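 S. aureus overnight culture was adjusted in MHB to ~8 × 10⁵ CFU/mL. Compound was added and the mixture incubated at 37 °C with shaking (580 rpm) for 22 h. Aliquots were plated for colony counts at 2, 4, 6, 8 and 22 h, with a quantification limit of 100 CFU/mL. Runs were done in triplicate.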

Pseudomonas aeruginosa = test: Bactericidal activity against Pseudomonas aeruginosa ATCC 9027 assessed as reduction in colony forming unit at 5 ug/ml measured at 4 hrs by time kill assay relative to control; type: functional; parameters: scale not given: the % may be the effect or the level left; conditions: dose 5 µg/ml
Procedure, shortened: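 Overnight Pseudomonas aeruginosa culture adjusted in Mueller–Hinton broth to about 2.5 × 10⁵ CFU/mL. Compound added at 2.5, 5 or 10 µg/mL, then incubated at 37 °C with shaking (580 rpm) for 22 h. Viable colonies counted on plates at 2, 4, 6, 8 and 22 h. Quantification limit 100 CFU/mL; triplicate.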

Staphylococcus aureus [4] = test: Bactericidal activity against […] Staphylococcus aureus ATCC 25923 assessed as reduction in colony forming unit at 2.5 ug/ml measured at 2 hrs by time kill assay relative to control; type: functional; parameters: scale not given: the % may be the effect or the level left; conditions: dose 2.5 µg/ml; procedure, shortened: as §1
Staphylococcus aureus [5] = test: Bactericidal activity against […] Staphylococcus aureus ATCC 25923 assessed as reduction in colony forming unit at 5 ug/ml measured at 4 hrs by time kill assay relative to control; type: functional; parameters: scale not given: the % may be the effect or the level left; conditions: dose 5 µg/ml; procedure, shortened: as §1

Row | Compound | selectivity ratio at 24 h [1] | selectivity ratio at 24 h [2] | Activity (Staphylococcus aureus [3]) | Activity (Pseudomonas aeruginosa) | Activity (Staphylococcus aureus [4]) | Activity (Staphylococcus aureus [5])
1 | CCCCCCCCCCCC[N+]12CC[N+](Cc3ccccc3C[N+]34CC[N+](CCCCCCCCCCCC)(CC3)CC4)(CC1)CC2 | 1 | < 1 | <670 CFU/ml | >=99.9% | >=99% | 99.9%
2 | CCCCCCCCCCCC[N+]12CC[N+](CCC[N+]34CC[N+](CCCCCCCCCCCC)(CC3)CC4)(CC1)CC2 | – | < 1 | <100 CFU/ml | >=99.9% | – | –
